The results in this text go back to ChEMBL document CHEMBL4043303, “Development of Novel Melanocortin Receptor Agonists Based on the Cyclic Peptide Framework of Sunflower Trypsin Inhibitor-1” (J Med Chem, 2018).

Structures are written as SMILES.

One data set has as its target Melanocortin receptor 5 (Homo sapiens, UniProt P33032). Nature of the data set: Displacement of [125I]-NDP-alpha-MSH from human MC5R LBD expressed in HEK293 cell membranes incubated for 16 to 23 hrs in dark by scintillation proximity assay. On the set-up: concentration or dose not given beside the values. As to conditions: for inhibition: concentration not given here. Background: In a radioligand displacement assay an active substance lowers the binding of a labelled ligand.

The target in data set [1] is T1, Melanocortin receptor 3 (Homo sapiens, UniProt P41968). Briefly: Displacement of [125I]-NDP-alpha-MSH from human MC3R LBD expressed in HEK293 cell membranes incubated for 16 to 23 hrs in dark by scintillation proximity assay. As to conditions: for inhibition: concentration not given here. Further details: concentration or dose not given beside the values.
T1 sequence (P41968 whole entry, the tested form may be a part): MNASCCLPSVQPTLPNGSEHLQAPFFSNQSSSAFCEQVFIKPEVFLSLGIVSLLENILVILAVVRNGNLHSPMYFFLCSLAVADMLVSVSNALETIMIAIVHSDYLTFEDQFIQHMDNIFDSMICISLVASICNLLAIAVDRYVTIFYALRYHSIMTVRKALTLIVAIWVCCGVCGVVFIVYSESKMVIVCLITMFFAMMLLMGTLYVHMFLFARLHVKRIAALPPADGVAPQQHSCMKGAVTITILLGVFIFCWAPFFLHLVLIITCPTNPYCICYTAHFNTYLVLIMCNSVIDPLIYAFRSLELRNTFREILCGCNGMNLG
Data set [2] has as its target T2, Melanocortin receptor 4 (Homo sapiens, UniProt P32245). Nature of the data set: Agonist activity at human MC4R expressed in high doxycyclin-treated HEK293 cell membranes assessed as increase in cAMP production after 15 mins by HTRF method. The format is functional, cell-based. The essentials:
(§1)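 T-REx-293 cells stably expressing doxycycline-inducible human MC1R, MC3R or MC4R; expression induced 24 h with 0.1 ng/mL (low) or 10 ng/mL (high, MC4R only) doxycycline. 1000 cells/well in HBSS, 20 mM HEPES pH 7.4, 0.1% BSA, 1 mM IBMX; stimulated at 37 °C. Time-resolved FRET cAMP read-out normalized to NDP-α-MSH maximum.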
(In general: Cyclic AMP is a second messenger, typically raised through Gs and lowered through Gi signalling.)

For data set [3], the target named is T2, Melanocortin receptor 4. Briefly: Agonist activity at human MC4R expressed in low doxycyclin-treated HEK293 cell membranes assessed as increase in cAMP production after 45 mins by HTRF method. The format is functional, cell-based. The essentials: as §1
The target in data set [4] is T3, Melanocyte-stimulating hormone receptor (Homo sapiens, UniProt Q01726). Nature of the data set: Displacement of [125I]-NDP-alpha-MSH from human MC1R LBD expressed in HEK293 cell membranes incubated for 16 to 23 hrs in dark by scintillation proximity assay. Further details: concentration or dose not given beside the values. As to conditions: for inhibition: concentration not given here.

The target of data set [5] is T3, Melanocyte-stimulating hormone receptor. Nature of the data set: Agonist activity at human MC1R expressed in low doxycyclin-treated HEK293 cell membranes assessed as increase in cAMP production after 45 mins by HTRF method. The format is functional, cell-based.
Data set [6] deals with T1, Melanocortin receptor 3. Nature of the data set: Agonist activity at human MC3R expressed in low doxycyclin-treated HEK293 cell membranes assessed as increase in cAMP production after 45 mins by HTRF method. The format is functional, cell-based. Further details: concentration or dose not given beside the values. The essentials:
as §1

For data set [7], the target named is T2, Melanocortin receptor 4. Briefly: Displacement of [125I]-NDP-alpha-MSH from human MC4R LBD expressed in HEK293 cell membranes incubated for 16 to 23 hrs in dark by scintillation proximity assay. On the set-up: concentration or dose not given beside the values. The note with it: for inhibition: concentration not given here.
The nature of data set [8]: Solubility of the compound in water at 1 mM. The note with it: buffer, 1000 µM. It is filed as physicochemical.

T2 sequence (P32245 whole entry): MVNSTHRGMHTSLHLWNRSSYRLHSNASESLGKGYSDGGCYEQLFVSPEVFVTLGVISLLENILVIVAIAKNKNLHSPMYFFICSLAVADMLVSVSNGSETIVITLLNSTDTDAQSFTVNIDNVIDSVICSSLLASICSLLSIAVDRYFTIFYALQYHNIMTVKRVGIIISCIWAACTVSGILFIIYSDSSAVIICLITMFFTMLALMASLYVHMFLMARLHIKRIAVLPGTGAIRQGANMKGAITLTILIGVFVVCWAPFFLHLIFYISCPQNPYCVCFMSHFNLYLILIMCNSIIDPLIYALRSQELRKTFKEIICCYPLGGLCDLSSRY
Sequence of Melanocortin receptor 5 (P33032 whole entry, the tested form may be a part): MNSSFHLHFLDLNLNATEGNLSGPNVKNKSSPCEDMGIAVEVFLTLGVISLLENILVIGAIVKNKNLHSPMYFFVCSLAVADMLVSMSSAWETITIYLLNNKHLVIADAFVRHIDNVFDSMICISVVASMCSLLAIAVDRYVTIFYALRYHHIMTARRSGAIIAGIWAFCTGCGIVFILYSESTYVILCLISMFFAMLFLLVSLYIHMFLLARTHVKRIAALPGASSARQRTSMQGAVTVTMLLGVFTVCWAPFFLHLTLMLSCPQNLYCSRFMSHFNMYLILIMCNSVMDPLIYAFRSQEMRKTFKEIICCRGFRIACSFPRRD

As for `CC[C@H](C)[C@@H]1NC(=O)[C@@H]2CCCN2C(=O)[C@@H]2CCCN2C(=O)[C@H]([C@@H](C)CC)NC(=O)[C@H](CO)NC(=O)[C@H](C)NC(=O)[C@H]([C@H](C)O)NC(=O)[C@@H]2CSSC[C@H](NC1=O)C(=O)N(C)[C@@H](Cc1cnc[nH]1)C(=O)N[C@H](Cc1ccccc1)C(=O)N[C@@H](CCCNC(=N)N)C(=O)N(C)[C@@H](Cc1c[nH]c3ccccc13)C(=O)N[C@@H](CCCNC(=N)N)C(=O)N2`, the inhibition (on Melanocortin receptor 5; on Melanocortin receptor 3 [1]; in data set [4]; on Melanocortin receptor 4 [7]) was 100% throughout. The Activity (on Melanocortin receptor 4 [2]; at Melanocortin receptor 4 [3]; in data set [5]; on Melanocortin receptor 3 [6]) was 100% in each case.
For the compound `CC[C@H](C)[C@@H]1NC(=O)[C@@H]2CCCN2C(=O)[C@@H]2CCCN2C(=O)[C@H]([C@@H](C)CC)NC(=O)[C@H](CO)NC(=O)[C@H](C)NC(=O)[C@H]([C@@H](C)O)NC(=O)[C@@H]2CSSC[C@H](NC1=O)C(=O)N[C@@H](Cc1cnc[nH]1)C(=O)N[C@H](Cc1ccccc1)C(=O)N[C@@H](CCCNC(=N)N)C(=O)N(C)[C@@H](Cc1c[nH]c3ccccc13)C(=O)N[C@@H](CCCNC(=N)N)C(=O)N2`, the solubility result in data set [8] is “Soluble”.
Turning to `CC[C@H](C)[C@@H]1NC(=O)[C@@H]2CCCN2C(=O)[C@@H]2CCCN2C(=O)[C@H]([C@@H](C)CC)NC(=O)[C@H](CO)NC(=O)[C@H](C)NC(=O)[C@H]([C@@H](C)O)NC(=O)[C@@H]2CSSC[C@H](NC1=O)C(=O)N[C@@H](Cc1cnc[nH]1)C(=O)N[C@H](Cc1ccccc1)C(=O)N[C@@H](CCCNC(=N)N)C(=O)N[C@@H](Cc1c[nH]c3ccccc13)C(=O)N[C@@H](CCCNC(=N)N)C(=O)N2`, the solubility entry in data set [8] was “Soluble”.
Consider `CC[C@H](C)[C@@H]1NC(=O)[C@@H]2CCCN2C(=O)[C@@H]2CCCN2C(=O)[C@H]([C@@H](C)CC)NC(=O)[C@H](CO)NC(=O)[C@H](C)NC(=O)[C@H]([C@@H](C)O)NC(=O)[C@@H]2CSSC[C@H](NC1=O)C(=O)N[C@@H](Cc1cnc[nH]1)C(=O)N[C@H](Cc1ccccc1)C(=O)N(C)[C@@H](CCCNC(=N)N)C(=O)N[C@@H](Cc1c[nH]c3ccccc13)C(=O)N[C@@H](CCCNC(=N)N)C(=O)N2`, for which the solubility entry in [8] is “Soluble”.
On to `CC[C@H](C)[C@@H]1NC(=O)[C@@H]2CCCN2C(=O)[C@@H]2CCCN2C(=O)[C@H]([C@@H](C)CC)NC(=O)[C@H](CO)NC(=O)[C@H](C)NC(=O)[C@H]([C@H](C)O)NC(=O)[C@@H]2CSSC[C@H](NC1=O)C(=O)N(C)[C@@H](Cc1cnc[nH]1)C(=O)N[C@H](Cc1ccccc1)C(=O)N(C)[C@@H](CCCNC(=N)N)C(=O)N[C@@H](Cc1c[nH]c3ccccc13)C(=O)N[C@@H](CCCNC(=N)N)C(=O)N2`, for which the inhibition (at Melanocortin receptor 5; on Melanocortin receptor 3 [1]; in data set [4]; on Melanocortin receptor 4 [7]) was 100% each time. Besides, the Activity (at Melanocortin receptor 4 [2]; on Melanocortin receptor 4 [3]; in [5]; at Melanocortin receptor 3 [6]) was 100% throughout.
Regarding `CC[C@H](C)[C@@H]1NC(=O)[C@@H]2CCCN2C(=O)[C@@H]2CCCN2C(=O)[C@H]([C@@H](C)CC)NC(=O)[C@H](CO)NC(=O)[C@H](C)NC(=O)[C@H]([C@@H](C)O)NC(=O)[C@@H]2CSSC[C@H](NC1=O)C(=O)N[C@@H](Cc1c[nH]cn1)C(=O)N[C@H](Cc1ccccc1)C(=O)N(C)[C@@H](CCCNC(=N)N)C(=O)N(C)[C@@H](Cc1c[nH]c3ccccc13)C(=O)N[C@@H](CCCNC(=N)N)C(=O)N2`, the solubility entry in data set [8] was “Soluble”.
In the case of `CC[C@H](C)[C@@H]1NC(=O)[C@@H]2CCCN2C(=O)[C@@H]2CCCN2C(=O)[C@H]([C@@H](C)CC)NC(=O)[C@H](CO)NC(=O)[C@H](C)NC(=O)[C@H]([C@H](C)O)NC(=O)[C@@H]2CSSC[C@H](NC1=O)C(=O)N[C@@H](Cc1cnc[nH]1)C(=O)N[C@H](Cc1ccccc1)C(=O)N[C@@H](CCCNC(=N)N)C(=O)N(C)[C@@H](Cc1c[nH]c3ccccc13)C(=O)N[C@@H](CCCNC(=N)N)C(=O)N2`, the inhibition (at Melanocortin receptor 5; on Melanocortin receptor 3 [1]; in data set [4]; on Melanocortin receptor 4 [7]) was 100% each time. The Activity (at Melanocortin receptor 4 [2]; on Melanocortin receptor 4 [3]; in data set [5]; on Melanocortin receptor 3 [6]) was 100% each time.
The compound `CC[C@H](C)[C@@H]1NC(=O)[C@@H]2CCCN2C(=O)[C@@H]2CCCN2C(=O)[C@H]([C@@H](C)CC)NC(=O)[C@H](CO)NC(=O)[C@H](C)NC(=O)[C@H]([C@H](C)O)NC(=O)[C@@H]2CSSC[C@H](NC1=O)C(=O)N[C@@H](Cc1cnc[nH]1)C(=O)N[C@@H](Cc1ccccc1)C(=O)N[C@@H](CCCNC(=N)N)C(=O)N[C@@H](Cc1c[nH]c3ccccc13)C(=O)N[C@@H](CCCNC(=N)N)C(=O)N2` gave a concentration for half-maximal inhibition (IC50) on Melanocortin receptor 5 of 4.07 µM. The inhibition (at Melanocortin receptor 5; on Melanocortin receptor 3 [1]; in data set [4]; on Melanocortin receptor 4 [7]) was 100% in each case. For the same compound, the inhibitory constant (Ki) at Melanocortin receptor 3 [1] is 23.4 µM; in [4], 0.363 µM; on Melanocortin receptor 4 [7] it was 25.1 µM. Also, the Activity (at Melanocortin receptor 4 [2]; at Melanocortin receptor 4 [3]; in [5]; at Melanocortin receptor 3 [6]) was 100% in each case. In addition, the 50% effective concentration (EC50) at Melanocortin receptor 4 [2] was 3.09 µM; on Melanocortin receptor 4 [3], over 100 µM; in data set [5], 0.0417 µM; at Melanocortin receptor 3 [6] it was 2.14 µM. The solubility entry in data set [8] was “Soluble”.
With `CC[C@H](C)[C@@H]1NC(=O)[C@@H]2CCCN2C(=O)[C@@H]2CCCN2C(=O)[C@H]([C@@H](C)CC)NC(=O)[C@H](CO)NC(=O)[C@H](C)NC(=O)[C@H]([C@H](C)O)NC(=O)[C@@H]2CSSC[C@H](NC1=O)C(=O)N(C)[C@@H](Cc1cnc[nH]1)C(=O)N[C@H](Cc1ccccc1)C(=O)N[C@@H](CCCNC(=N)N)C(=O)N[C@@H](Cc1c[nH]c3ccccc13)C(=O)N[C@@H](CCCNC(=N)N)C(=O)N2`, the inhibition (at Melanocortin receptor 5; at Melanocortin receptor 3 [1]; in [4]; at Melanocortin receptor 4 [7]) was 100% in each case. Further, the Activity (on Melanocortin receptor 4 [2]; at Melanocortin receptor 4 [3]; in [5]; at Melanocortin receptor 3 [6]) was 100% throughout.
In the case of `CC[C@H](C)[C@@H]1NC(=O)[C@@H]2CCCN2C(=O)[C@@H]2CCCN2C(=O)[C@H]([C@@H](C)CC)NC(=O)[C@H](CO)NC(=O)[C@H](C)NC(=O)[C@H]([C@@H](C)O)NC(=O)[C@@H]2CSSC[C@H](NC1=O)C(=O)N(C)[C@@H](Cc1cnc[nH]1)C(=O)N[C@H](Cc1ccccc1)C(=O)N(C)[C@@H](CCCNC(=N)N)C(=O)N[C@@H](Cc1c[nH]c3ccccc13)C(=O)N[C@@H](CCCNC(=N)N)C(=O)N2`, in [8], the solubility entry is listed as “Soluble”.
As for `CC[C@H](C)[C@@H]1NC(=O)[C@@H]2CCCN2C(=O)[C@@H]2CCCN2C(=O)[C@H]([C@@H](C)CC)NC(=O)[C@H](CO)NC(=O)[C@H](C)NC(=O)[C@H]([C@@H](C)O)NC(=O)[C@@H]2CSSC[C@H](NC1=O)C(=O)N(C)[C@@H](Cc1cnc[nH]1)C(=O)N[C@H](Cc1ccccc1)C(=O)N(C)[C@@H](CCCNC(=N)N)C(=O)N(C)[C@@H](Cc1c[nH]c3ccccc13)C(=O)N[C@@H](CCCNC(=N)N)C(=O)N2`, in [8], the solubility entry is reported as “Soluble”.
On the same count and under the same terms, the result for `CC[C@H](C)[C@@H]1NC(=O)[C@@H]2CCCN2C(=O)[C@@H]2CCCN2C(=O)[C@H]([C@@H](C)CC)NC(=O)[C@H](CO)NC(=O)[C@H](C)NC(=O)[C@H]([C@@H](C)O)NC(=O)[C@@H]2CSSC[C@H](NC1=O)C(=O)N(C)[C@@H](Cc1cnc[nH]1)C(=O)N[C@H](Cc1ccccc1)C(=O)N[C@@H](CCCNC(=N)N)C(=O)N(C)[C@@H](Cc1c[nH]c3ccccc13)C(=O)N[C@@H](CCCNC(=N)N)C(=O)N2` reads “Soluble”.
For `CC[C@H](C)[C@@H]1NC(=O)[C@@H]2CCCN2C(=O)[C@@H]2CCCN2C(=O)[C@H]([C@@H](C)CC)NC(=O)[C@H](CO)NC(=O)[C@H](C)NC(=O)[C@H]([C@H](C)O)NC(=O)[C@@H]2CSSC[C@H](NC1=O)C(=O)N(C)[C@@H](Cc1cnc[nH]1)C(=O)N[C@H](Cc1ccccc1)C(=O)N(C)[C@@H](CCCNC(=N)N)C(=O)N(C)[C@@H](Cc1c[nH]c3ccccc13)C(=O)N[C@@H](CCCNC(=N)N)C(=O)N2`, the inhibition (on Melanocortin receptor 5; on Melanocortin receptor 3 [1]; in [4]; at Melanocortin receptor 4 [7]) was 100% throughout. Besides, the Activity (at Melanocortin receptor 4 [2]; on Melanocortin receptor 4 [3]; in [5]; at Melanocortin receptor 3 [6]) was 100% in each case.
For the compound `CC[C@H](C)[C@@H]1NC(=O)[C@@H]2CCCN2C(=O)[C@@H]2CCCN2C(=O)[C@H]([C@@H](C)CC)NC(=O)[C@H](CO)NC(=O)[C@H](C)NC(=O)[C@H]([C@@H](C)O)NC(=O)[C@@H]2CSSC[C@H](NC1=O)C(=O)N(C)[C@@H](Cc1cnc[nH]1)C(=O)N[C@H](Cc1ccccc1)C(=O)N[C@@H](CCCNC(=N)N)C(=O)N[C@@H](Cc1c[nH]c3ccccc13)C(=O)N[C@@H](CCCNC(=N)N)C(=O)N2`, the solubility entry in data set [8] is listed as “Soluble”.

The term inhibition denotes the change of the read-out against control, counted positive when it falls. For orientation: IC50 means the concentration that gives 50% inhibition. A word on the Ki: it is the dissociation constant of the complex between target and ligand, obtained from inhibition or displacement. A word on the EC50: it is the concentration giving half of the maximal effect.
